We go through 17 compounds from ChEMBL document CHEMBL1132997, “Bis(phenazine-1-carboxamides): structure-activity relationships for a new class of dual topoisomerase I/II-directed anticancer drugs” (J Med Chem, 2000).

The nature of assay [1]: The average concentration resulting in inhibition of cell growth to 50% whole cell line panel. It is filed as functional. The essentials: (§1)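 Tested in the NCI human tumour cell line panel. GI50 (nM) is the drug concentration inhibiting cell growth to 50% of controls. The panel mean ("Mid") is the average GI50 over the whole cell line panel.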
Assay [2] relates to Lewis lung carcinoma cell line. Nature of the assay: Inhibitory activity against Murine Lewis lung carcinoma cells. Type of assay: functional, cell-based. The following applies: Mus musculus. The method in brief: (§2)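 Growth inhibition in microculture with drug present throughout. Seeding was 4.5 × 10³ P388, 10³ Lewis lung or 3.75 × 10³ wild-type Jurkat cells per well. Exposure was 3 days for P388 and 4 days for the others. IC50 (nM) is the drug concentration reducing cell number to 50% of control cultures. Each value averages at least two independent duplicate determinations; CV 15–22%.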

For a further assay, the system named is HCT-116. In words: 50% inhibition of cell growth against HCT116 cell line. It is filed as functional. As to conditions: Homo sapiens. The method in brief: as §1
The next assay has as its system SK-OV-3. Nature of the assay: 50% inhibition of cell growth against SKOV-3 cell line. Type of assay: functional. The following applies: Homo sapiens. The essentials: as §1
A further assay deals with NCI/ADR-RES. Nature of the assay: 50% inhibition of cell growth against NCI/ADRcell line. As to conditions: Homo sapiens. It is filed as functional. The essentials: as §1
A further assay concerns CAKI-1. Nature of the assay: 50% inhibition of cell growth against CAK1 cell line. Type of assay: functional. As to conditions: Homo sapiens. The method in brief:
as §1

For the next assay, the system named is MCF7. Nature of the assay: 50% inhibition of cell growth against MCF-7 cell line. Type of assay: functional. The following applies: Homo sapiens. The essentials:
as §1

The test system of the next assay is Jurkat. In words: Inhibitory activity against wild-type human Jurkat leukemia cells. It is filed as functional, cell-based. The method in brief:
as §2

A further assay concerns HT-29. Nature of the assay: 50% inhibition of cell growth against HT-29 cell line. It is filed as functional. As to conditions: Homo sapiens. The method in brief:
as §1

A further assay deals with P388. In words: Inhibitory activity against Murine P388 leukemia cells. Type of assay: functional, cell-based. The following applies: Mus musculus. The essentials: as §2

A value given as a limit tells only on which side of the number the result lay.

One may read the GI50 as the concentration at which growth is held to half of that of the control. The low end stands for more potent growth inhibition, the high end for less potent growth inhibition. In general, IC50 refers to the concentration that inhibits the measured activity by half. A lower IC50 goes with greater potency in that assay. Consider `Cc1ccc2nc3cccc(C(=O)NCCCN(C)CCCNC(=O)c4cccc5nc6ccc(C)cc6nc45)c3nc2c1`, for which the GI50 in [1] was determined as 290 nM; in the assay on HCT-116, 325 nM; in the assay on SK-OV-3, 11000 nM; in the assay on NCI/ADR-RES, 1570 nM; with CAKI-1, 240 nM; with MCF7, 330 nM. This compound displayed a GI50 with HT-29 of 90 nM. Besides, the IC50 in [2] is 108 nM; with Jurkat it was 148 nM; in the assay on P388, 690 nM.
As to `CN(CCCNC(=O)c1cccc2nc3ccc(Cl)cc3nc12)CCCNC(=O)c1cccc2nc3ccc(Cl)cc3nc12`, the GI50 in [1] was 70 nM; with HCT-116, below 10 nM; in the assay on SK-OV-3, 1880 nM; with NCI/ADR-RES, 240 nM; in the assay on CAKI-1, 62 nM; with MCF7, below 10 nM. The same compound had a GI50 in the assay with HT-29 below 10 nM. Moreover, the figures for the IC50 (in [2]; in the assay on Jurkat; with P388) were 44 nM, 42 nM and 97 nM, respectively.
Take `COc1cccc2nc3cccc(C(=O)NCCCN(C)CCCNC(=O)c4cccc5nc6cccc(OC)c6nc45)c3nc12`: the GI50 in assay [1] is 575 nM; in the assay with HCT-116 it was below 10 nM; with SK-OV-3 it was 1560 nM; in the assay on NCI/ADR-RES, 21000 nM; in the assay with CAKI-1 it was 1420 nM; in the assay on MCF7, 47 nM. This compound showed a GI50 with HT-29 of 35 nM. The values for the IC50 (in [2]; in the assay with Jurkat; in the assay with P388) were 160 nM, 124 nM and 815 nM, respectively.
As to `CN(CCCNC(=O)c1cccc2nc3cccc(N(C)C)c3nc12)CCCNC(=O)c1cccc2nc3cccc(N(C)C)c3nc12`, the GI50 stood at 2510 nM in [1]; 430 nM in the assay on HCT-116; 10000 nM in the assay with SK-OV-3; 11000 nM with NCI/ADR-RES; 2910 nM in the assay with CAKI-1; 1820 nM in the assay with MCF7. In addition, the GI50 with HT-29 is 530 nM. Moreover, the IC50 in [2] was found to be 310 nM; with Jurkat it was 695 nM; in the assay on P388, 2280 nM.
In the case of `CN(CCCNC(=O)c1cccc2nc3c(Cl)cccc3nc12)CCCNC(=O)c1cccc2nc3c(Cl)cccc3nc12`, the 50% inhibitory concentration (IC50) in assay [2] is 151 nM; with Jurkat, 209 nM; with P388 it was 7740 nM.
`Cc1ccc(C)c2nc3c(C(=O)NCCCN(C)CCCNC(=O)c4cccc5nc6c(C)ccc(C)c6nc45)cccc3nc12`: the GI50 is 34 nM in [1]; below 10 nM in the assay with HCT-116; 74 nM in the assay with SK-OV-3; 35 nM in the assay on NCI/ADR-RES; below 10 nM in the assay on CAKI-1; below 10 nM in the assay with MCF7. The same compound showed a GI50 with HT-29 below 10 nM. The figures for the IC50 (in [2]; in the assay with Jurkat; with P388) were 5.3 nM, 21 nM and 26 nM, respectively.
Regarding `CN(CCCNC(=O)c1cccc2nc3c(ccc4ccccc43)nc12)CCCNC(=O)c1cccc2nc3c(ccc4ccccc43)nc12`, the IC50 in assay [2] came to 410 nM; in the assay on Jurkat it was 290 nM; in the assay on P388, 450 nM.
As to `COc1ccc2nc3c(C(=O)NCCCN(C)CCCNC(=O)c4cccc5nc6cc(OC)ccc6nc45)cccc3nc2c1`, the GI50 was determined as 4170 nM in [1]; 37 nM with HCT-116; 9660 nM in the assay on SK-OV-3; 20000 nM in the assay on NCI/ADR-RES; 3020 nM with CAKI-1; 2000 nM with MCF7. The GI50 in the assay with HT-29 turned out to be 93 nM. The IC50 in [2] came to 64 nM; in the assay with Jurkat it was 195 nM; in the assay on P388 it was 600 nM.
For `CN(CCCNC(=O)c1cccc2nc3cc(Cl)ccc3nc12)CCCNC(=O)c1cccc2nc3cc(Cl)ccc3nc12`, the GI50 in assay [1] is 560 nM; with HCT-116, 35 nM; in the assay with SK-OV-3 it was 1960 nM; with NCI/ADR-RES, 1140 nM; in the assay with CAKI-1, 530 nM; in the assay with MCF7, 330 nM. For the same compound, the GI50 in the assay on HT-29 amounted to 80 nM. In addition, the IC50 in [2] is 83 nM; in the assay with Jurkat it was 249 nM; in the assay with P388 it was 2960 nM.
Turning to `CN(CCCNC(=O)c1c(Cl)ccc2nc3ccccc3nc12)CCCNC(=O)c1c(Cl)ccc2nc3ccccc3nc12`, the GI50 in assay [1] was 5750 nM; in the assay with HCT-116, 285 nM; in the assay with SK-OV-3 it was 88000 nM; in the assay with NCI/ADR-RES, above 100000 nM; in the assay with CAKI-1 it was 34000 nM; with MCF7, 4070 nM. This compound also displayed a GI50 in the assay with HT-29 of 135 nM. Further, the 50% inhibitory concentration (IC50) in assay [2] was 8370 nM; with Jurkat, 2370 nM; with P388, 12000 nM.
Regarding `CN(CCCNC(=O)c1cccc2nc3ccc4ccccc4c3nc12)CCCNC(=O)c1cccc2nc3ccc4ccccc4c3nc12`, the figures for the IC50 (in [2]; in the assay with Jurkat; in the assay on P388) were 3.2 nM, 9 nM and 24 nM, respectively.
As for `Cc1cc(C(=O)NCCCN(C)CCCNC(=O)c2cc(C)cc3nc4ccccc4nc23)c2nc3ccccc3nc2c1`, the GI50 in assay [1] came to 725 nM; in the assay on HCT-116 it was 470 nM; in the assay on SK-OV-3, 12000 nM; with NCI/ADR-RES it was 5730 nM; with CAKI-1, 170 nM; in the assay on MCF7, 310 nM. The same compound showed a GI50 with HT-29 of 130 nM. The IC50 stood at 48 nM in assay [2], 208 nM with Jurkat and 472 nM with P388.
As for `CN(CCCNC(=O)c1cccc2nc3cccc(Oc4ccccc4)c3nc12)CCCNC(=O)c1cccc2nc3cccc(Oc4ccccc4)c3nc12`, the GI50 in [1] was determined as 3160 nM; in the assay with HCT-116, 1770 nM; in the assay on SK-OV-3 it was 11000 nM; with NCI/ADR-RES it was 1630 nM; in the assay on CAKI-1 it was 5360 nM; in the assay with MCF7, 3480 nM. The compound also gave a GI50 in the assay with HT-29 of 1790 nM. Further, the IC50 in assay [2] came to 1310 nM; in the assay with Jurkat, 1250 nM; with P388 it was 3450 nM.
Take `CN(CCCNC(=O)c1cccc2nc3cccc(Cl)c3nc12)CCCNC(=O)c1cccc2nc3cccc(Cl)c3nc12`: the GI50 was 93 nM in assay [1]; below 10 nM in the assay with HCT-116; 790 nM in the assay with SK-OV-3; 350 nM with NCI/ADR-RES; 15 nM in the assay with CAKI-1; 35 nM in the assay on MCF7. Also, halving of growth in the assay with HT-29 (GI50) required 70 nM. Also, the IC50 in assay [2] was 8.8 nM; in the assay with Jurkat it was 14 nM; in the assay on P388, 39 nM.
On to `CN(CCCNC(=O)c1cccc2nc3cccc(F)c3nc12)CCCNC(=O)c1cccc2nc3cccc(F)c3nc12`, for which the GI50 amounted to 1320 nM in assay [1]; 225 nM with HCT-116; 14000 nM in the assay on SK-OV-3; 7450 nM in the assay with NCI/ADR-RES; 1730 nM with CAKI-1; 460 nM in the assay on MCF7. In addition, halving of growth in the assay on HT-29 (GI50) required 400 nM. Also, the IC50 in [2] amounted to 120 nM; in the assay with Jurkat, 177 nM; with P388, 294 nM.
For the compound `CN(CCCNC(=O)c1cccc2nc3ccccc3nc12)CCCNC(=O)c1cccc2nc3ccccc3nc12`, the GI50 in [1] was 210 nM; in the assay on HCT-116, 16 nM; in the assay on SK-OV-3, 850 nM; with NCI/ADR-RES, 1050 nM; in the assay with CAKI-1 it was 225 nM; in the assay on MCF7, 120 nM. Moreover, halving of growth in the assay on HT-29 (GI50) required 44 nM. The IC50 worked out at 107 nM in assay [2], 173 nM in the assay on Jurkat and 520 nM in the assay with P388.
For the compound `Cc1ccc(C(=O)NCCCN(C)CCCNC(=O)c2ccc(C)c3nc4ccccc4nc23)c2nc3ccccc3nc12`, the IC50 in assay [2] amounted to 26 nM; with Jurkat, 102 nM; with P388, 375 nM.
